Compound activity: PubChem, Johns Hopkins Ion Channel Center
Sampled rows, rich in hits. Any-hit rate of the full collection: about 2.3%.
TRPC4 PAM – TRPC4 (mouse) allosteric potentiation; B-score at 10 µM; 310,000 compounds, 0.42% hits; AID 2227; HEK293 TRPC4beta/mu-opioid, DAMGO EC20, Fluo-4 Ca2+ flux; active compounds read high;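 active = B-score of calcium response area above 5 SD of library B-scores, with initial fluorescence ratio within 5 SD of library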
TRPC6 act – activators of mouse TRPC6 channel | 310,000 compounds, 0.13% hits | HEK293-TRPC6 membrane potential dye fluorescence; active compounds read high | B-score at 10 µM;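 active = B-score of the integrated fluorescence ratio above library mean plus 3 SD, and starting fluorescence ratio within library mean plus 5 SD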;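 note: higher score means more depolarization so channel activation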
Target sequence (Q61143 whole entry, looked up): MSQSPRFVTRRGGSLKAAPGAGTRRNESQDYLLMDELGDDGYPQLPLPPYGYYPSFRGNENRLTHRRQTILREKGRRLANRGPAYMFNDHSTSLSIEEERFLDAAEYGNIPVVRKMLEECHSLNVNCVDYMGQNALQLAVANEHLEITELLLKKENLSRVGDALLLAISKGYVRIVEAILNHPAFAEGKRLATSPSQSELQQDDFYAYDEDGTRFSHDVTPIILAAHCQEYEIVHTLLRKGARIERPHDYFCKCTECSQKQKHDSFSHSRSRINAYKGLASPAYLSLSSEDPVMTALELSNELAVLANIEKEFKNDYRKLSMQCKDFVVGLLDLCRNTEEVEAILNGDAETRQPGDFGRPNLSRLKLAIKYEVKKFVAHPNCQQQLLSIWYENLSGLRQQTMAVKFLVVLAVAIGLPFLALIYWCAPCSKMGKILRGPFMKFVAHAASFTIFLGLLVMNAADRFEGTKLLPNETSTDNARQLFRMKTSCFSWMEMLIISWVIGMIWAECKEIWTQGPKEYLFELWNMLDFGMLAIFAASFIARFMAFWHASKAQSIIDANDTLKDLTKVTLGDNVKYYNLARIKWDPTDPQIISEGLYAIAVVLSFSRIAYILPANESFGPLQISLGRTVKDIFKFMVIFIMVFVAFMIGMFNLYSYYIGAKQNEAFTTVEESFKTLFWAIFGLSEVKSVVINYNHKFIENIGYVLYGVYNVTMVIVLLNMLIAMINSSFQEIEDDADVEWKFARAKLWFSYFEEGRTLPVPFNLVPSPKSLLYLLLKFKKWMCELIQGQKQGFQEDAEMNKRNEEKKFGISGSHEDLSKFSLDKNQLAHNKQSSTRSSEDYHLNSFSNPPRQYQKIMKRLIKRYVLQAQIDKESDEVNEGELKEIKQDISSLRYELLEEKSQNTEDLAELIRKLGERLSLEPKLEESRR
TRPC4 act – TRPC4 (mouse) channel activation. HEK293 TRPC4beta/mu-opioid, Fluo4 calcium fluorescence; active compounds read high. B-score at 10 µM. 310,000 compounds, 0.49% hits. AID 2237;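 active = B-score above 5 SD of library B-scores, and initial fluorescence ratio not above library mean plus 5 SD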;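 note: positive B-score marks a calcium rise read as TRPC4 activation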
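System – HEK293 cells stably co-expressing mouse TRPC4beta and mu-opioid receptor · Signal – Fluo4 calcium-sensitive dye fluorescence, kinetic, 1 Hz baseline · Benchmarks – buffer (low) and maximal DAMGO (high) · Read-out – B score of integrated fluorescence ratio per well · Incubation – dye loading 45 min room temperature, 110 s kinetic read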
TRPC6 inh – blocks the mouse TRPC6 cation channel. 310,000 compounds, 1.1% hits. HEK293-TRPC6, membrane potential dye, ACh-evoked depolarization; active compounds read low. B-score at 10 µM. Q61143. AID 2553;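 active = B-score under library mean minus 3 SD, initial fluorescence not abnormally high, positive integrated signal ratio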;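 note: B-score derived from integrated fluorescence ratio over the kinetic read; more negative B-score means stronger inhibition of depolarization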
TRPC4 inh – blocks the mouse TRPC4 cation channel; Q9QUQ5; B-score at 10 µM; HEK293 TRPC4beta/mu-opioid, DAMGO-evoked Fluo4 calcium flux; active compounds read low; 300,000 compounds, 0.39% hits;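 active = B-score over 3 SD under the library average, no early fluorescence shift, positive overall ratio signal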
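material = TRPC4beta/mu-opioid receptor HEK293 cell line | probe or stimulus = sequential submaximal and maximal DAMGO stimulation | compound dosing = one concentration per compound | measured by = Fluo4 Ca2+ flux fluorescence | evaluation = integrated fluorescence ratio relative to baseline, converted to per-well B score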
TRPC4 sel inh 2 – second selectivity test of TRPC6 inhibitors: effect on mouse TRPC4; shares compounds with TRPC6 inh; inhibition, % at 10 µM; 920 compounds, 42% hits; HEK293 TRPC4/MOR, membrane potential dye fluorescence; channel activated by saturating DAMGO dose; AID 2776;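 active = compounds whose fluorescence signal differed from control wells by over 3 SD, either direction, in both duplicate plates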
TRPC4 spec – selectivity of TRPC6 inhibitors: effect on mouse TRPC4; shares compounds with TRPC6 inh; HEK293 TRPC4/mu-opioid, membrane potential fluorescence; activity change, negative = inhibition, % at 10 µM; 920 compounds, 61% hits; AID 2777;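 active = rise or fall in signal beyond 3 SD of buffer-only wells in both replicate plates, either sign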;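 note: integrated kinetic ratio of fluorescence range over baseline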
HEK293 MPD ctr 2-1 – second counter-screen for TRPC6 inhibitors: parental HEK293 cells; shares compounds with TRPC6 inh; AID 2779; 920 compounds, 31% hits; parental HEK293 membrane potential dye fluorescence; maximal acetylcholine challenge after compound addition; signal change vs control, % at 10 µM;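 active = membrane potential signal moving either way by over 3 SD of the maximum-effect control, in both duplicate plates, meaning non-specific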
HEK293 MPD ctr-1 – counter-screen for TRPC6 inhibitors: effect in parental HEK293 cells | 920 compounds, 60% hits | parental HEK293 membrane potential dye fluorescence | shares compounds with TRPC6 inh | membrane potential signal change, % at 10 µM;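 active = membrane potential signal shifting up or down by more than 3 SD of buffer-only wells, on both duplicate plates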
HEK293 MPD ctr-2 – counter-screen for TRPC6 modulators: effect in parental HEK293 cells; membrane potential signal change, % at 10 µM; membrane potential dye fluorescence; shares compounds with TRPC6 inh; 2,400 compounds, 51% hits;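 active = membrane potential signal moves up or down beyond 5 SD from buffer-only wells, on both duplicate plates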
HEK293 MPD ctr 2-2 – second counter-screen for TRPC6 modulators: effect in parental HEK293 cells. shares compounds with TRPC6 inh. membrane potential dye fluorescence; after compound, maximal acetylcholine stimulation. inhibition, % at 10 µM. 2,400 compounds, 14% hits. AID 488926;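 active = membrane potential signal drops by more than 5 SD from the mean control signal, in both duplicate plates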
TRPC4 ctr mod – mouse TRPC4 off-target activity of TRPC6 modulators; shares compounds with TRPC6 inh; HEK293 TRPC4/mu-opioid, membrane potential fluorescence; percent change from control (negative = decrease, positive = increase), % at 10 µM; 2,400 compounds, 69% hits; AID 488927;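 active = membrane potential signal moved up or down beyond 5 SD of buffer control wells, in both duplicate plates, actives on both sides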
TRPC4 ctr inh 2 – second selectivity test of TRPC6 modulators against mouse TRPC4. HEK293 TRPC4/mu-opioid, membrane potential dye fluorescence; stimulated with maximal-effect DAMGO. shares compounds with TRPC6 inh. inhibition, % at 10 µM. 2,400 compounds, 55% hits. AID 488928;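 active = drop in membrane potential signal beyond 5 SD of the control wells in both duplicate plates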;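 note: TRPC4 counter screen for TRPC6 hits run under conditions tuned for TRPC6 not TRPC4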
TRPC6 inh conf – confirmation of mouse TRPC6 inhibitors. HEK293-TRPC6, membrane potential dye, ACh-evoked depolarization. shares compounds with TRPC6 inh. inhibition, % at 10 µM. 3,300 compounds, 43% hits;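 active = fluorescence ratio falls more than 5 SD below the full-stimulation control mean, in both duplicate runs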;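 note: integrated fluorescence ratio of peak minus minimum over baseline after agonist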
TRPC6 act conf – confirmation of mouse TRPC6 activators. shares compounds with TRPC6 inh. HEK293-TRPC6 membrane potential dye fluorescence, FDSS. activation, % at 10 µM. 2,800 compounds, 11% hits;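 active = ratio signal rise beyond 5 SD above unstimulated control wells' mean, seen in both duplicate runs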
Numbers stand for hits; - = inactive; . = no result shown.

SMILES | TRPC4 PAM | TRPC6 act | TRPC4 act | TRPC6 inh | TRPC4 inh | HEK293 MPD ctr-2 | HEK293 MPD ctr 2-2 | TRPC4 ctr mod | TRPC4 ctr inh 2 | TRPC6 inh conf | TRPC6 act conf | others
c1ccc2c(CCNC3CCCCC3)c[nH]c2c1 | - | - | - | - | - | . | . | . | . | . | .
CCN(CC)c1ccc(N=Cc2c(O)n(Cc3ccco3)c(=O)[nH]c2=O)cc1 | - | - | - | - | - | . | . | . | . | . | .
CCOC(=O)c1c(C=O)c2ccccc2n1Cc1ccccc1 | - | - | - | - | - | . | . | . | . | . | .
NC(=O)c1cn(C2OC(CO)C(O)C2O)c2ncnc(N)c12 (configuration not stated) | - | - | - | - | - | . | . | . | . | . | .
C[n+]1c(-c2ccccc2)c2cc(N)ccc2c2ccc(N)cc21 | - | - | - | -6.7 | - | -208% | 80% | -73% | 68% | 56% | -
Cc1nonc1OCCNCCNc1ccc([N+](=O)[O-])c2cccnc12 | - | - | - | -5.1 | - | -180% | - | -38% | 75% | 48% | -
OCCNc1c2c(nc3ccccc13)CCCC2 | - | - | - | -6.7 | - | . | . | . | . | - | - | TRPC4 sel inh 2=-;TRPC4 spec=-23%;HEK293 MPD ctr 2-1=-;HEK293 MPD ctr-1=-362%
Cc1nc2c(C(=O)N3CCC4(CC3)OCCO4)cnn2c(C)c1Cc1cccc(Cl)c1 | - | - | - | -5.23 | - | - | - | - | - | 45.0% | .
Cc1ccc(Cc2c(C)nc3nc(SCC(=O)N4CCC5(CC4)OCCO5)nn3c2C)cc1 | - | 13 | - | -11 | - | 184% | - | 32% | 38% | 46% | 152%
COc1cccc2c1O[C@H]1C(=O)CC[C@H]3CN(C)CCC231 (some centres not stated) | - | - | - | - | - | . | . | . | . | . | .
CCn1ccnc1CN1CCCC(C(=O)c2cccc(C(F)(F)F)c2)C1 (configuration not stated) | - | - | - | -5.08 | - | - | - | 8.0% | 65.0% | 62.5% | .
CCN(CCO)c1ccc(N=Cc2c(O)n(C)c(=S)[nH]c2=O)cc1 | - | 23 | - | -7.5 | - | 162% | - | 26% | - | 36% | 54%
CCNCCNc1ccc([N+](=O)[O-])c2cccnc12 | 18 | - | - | -5.9 | - | -288% | - | -40% | 54% | 72% | -
CC(Cc1ccccc1Sc1ccccc1)N(C)C (configuration not stated) | - | - | - | - | - | . | . | . | . | . | .
Cc1cccc(NP(C)(=O)c2nc3c(s2)CCCC3)c1 (configuration not stated) | - | - | - | - | - | . | . | . | . | . | .
O=[N+]([O-])c1ccc(-c2ccccc2)c([As](=O)(O)O)c1 | - | - | - | - | - | . | . | . | . | . | .
Cc1ccc(-c2cc(-c3ccccc3)cc(-c3ccccc3)[n+]2-c2ccc(C(=O)O)cc2)cc1 | - | - | - | - | - | . | . | . | . | . | .
CC(N)Cc1cn(Cc2ccccc2)c2ccccc12 (configuration not stated) | - | - | - | - | - | . | . | . | . | . | .
O=C(c1cn(Cc2ccccc2F)c2ncccc12)C(F)(F)F | - | - | - | - | - | . | . | . | . | . | .
Cc1ccc(C2=CCNCC2)cc1 | - | - | - | - | - | . | . | . | . | . | .
Cc1ccc(OP(=O)(O)Oc2ccc(C)cc2)cc1 | - | - | - | -6.5 | - | - | - | - | - | - | .
C[N+]12CCC(CC1)C(=C(c1ccccc1)c1ccccc1)C2 | - | - | - | -6.83 | - | . | . | . | . | 80.6% | - | TRPC4 sel inh 2=-;TRPC4 spec=-;HEK293 MPD ctr 2-1=-12.5%;HEK293 MPD ctr-1=-
Cn1c(=O)n(C)c2cc([N+](=O)[O-])c(N3CCNCC3)cc21 | - | - | - | -6.28 | - | -276.0% | 69.5% | -45.5% | 54.5% | 52.0% | -
O=C(c1cccc(C(F)(F)F)c1)C1CCCN(Cc2ncc[nH]2)C1 (configuration not stated) | - | - | - | - | - | . | . | . | . | . | .
CCOc1ccccc1CN1C2CCC1CC(c1ccc(C)cc1)C2 (configuration not stated) | - | 16 | - | - | - | 265% | - | 69% | 58% | - | 108%
SMILES | TRPC4 PAM | TRPC6 act | TRPC4 act | TRPC6 inh | TRPC4 inh | HEK293 MPD ctr-2 | HEK293 MPD ctr 2-2 | TRPC4 ctr mod | TRPC4 ctr inh 2 | TRPC6 inh conf | TRPC6 act conf | others
CCOc1ccccc1CNCCc1ccc2c(c1)OCO2 | - | - | - | - | - | . | . | . | . | . | .
Clc1ccc(C2NCCc3[nH]cnc32)cc1 (configuration not stated) | - | - | - | - | - | . | . | . | . | . | .
COc1ccccc1CCNC1CCCCCC1 | - | - | - | - | - | . | . | . | . | . | .
CCN(CC)CCCOC(=O)C(OC)(c1ccccc1)c1ccccc1 | - | - | - | -6.41 | - | 153.0% | 78.0% | 34.5% | - | 61.0% | .
COc1ccccc1CCNC1CCC(C(C)(C)C)CC1 (configuration not stated) | - | 18.4 | - | -14 | - | 673.0% | 105.0% | 156.5% | 82.5% | 98.0% | 177.5%
OC(c1cccc(Cl)c1)(c1cccc(Cl)c1)C1CN2CCC1CC2 (configuration not stated) | - | - | - | -8 | - | - | - | 10% | - | 70% | -
C/C(=C\c1ccc(N(C)C)cc1)[N+](=O)[O-] | - | - | - | - | - | . | . | . | . | . | .
CCOC(=O)C1(CCOc2ccccc2)CCN(Cc2ccc(C)s2)CC1 | - | - | - | - | - | . | . | . | . | . | .
